Experimental data: ChEMBL document CHEMBL3797083, “A New Series of Orally Bioavailable Chemokine Receptor 9 (CCR9) Antagonists; Possible Agents for the Treatment of Inflammatory Bowel Disease” (J Med Chem, 2016)
Converted amounts (≈) assume the structure as drawn. The source made the active and inactive calls. The calls are words filed in the database; no cut-off is given here.

How the values were obtained:
[1] = biological target: T1, C-C chemokine receptor type 9 (Homo sapiens, UniProt P51686); experiment: Antagonist activity at CCR9 receptor in human MOLT4 cells assessed as inhibition of CCL25-induced increase in intracellular calcium level preincubated for 1 hr followed CCL25 addition by FLIPR assay; type: functional, cell-based, MOLT-4
T1 sequence (P51686 whole entry): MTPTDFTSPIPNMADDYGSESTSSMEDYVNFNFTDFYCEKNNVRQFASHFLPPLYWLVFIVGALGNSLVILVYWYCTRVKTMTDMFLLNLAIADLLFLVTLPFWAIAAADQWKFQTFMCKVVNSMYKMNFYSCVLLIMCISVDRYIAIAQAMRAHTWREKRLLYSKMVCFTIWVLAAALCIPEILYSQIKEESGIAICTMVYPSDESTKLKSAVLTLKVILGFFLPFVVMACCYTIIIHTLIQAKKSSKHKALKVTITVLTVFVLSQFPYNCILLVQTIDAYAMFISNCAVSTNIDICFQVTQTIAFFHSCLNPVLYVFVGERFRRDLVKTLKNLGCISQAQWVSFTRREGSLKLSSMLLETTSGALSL

[2] = Solubility of compound at pH 7.4 buffer; type: physicochemical
How it was run: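 Solubility was measured at pH 7.4. Each value is the mean of three replicates.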

Liver microsome = experiment: Metabolic stability of compound in human liver microsomes assessed as remaining compound at 37 deg C; type: ADME
How it was run: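 Test compound incubated with human liver microsomes at 37 °C. Loss of parent compound was followed over a 30 min period, and the percentage remaining is reported as the mean of 3 replicates.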

[3] = Metabolic stability of compound in mouse liver microsomes assessed as remaining compound at 37 deg C; type: ADME
[4] = Elimination half life in mouse at 1 mg/kg, iv; type: ADME, organism-based; conditions: in vivo, read-out: beta t1/2 (converted)
[5] = Clearance in mouse at 1 mg/kg, iv; type: ADME, organism-based; conditions: in vivo
[6] = AUC in mouse at 10 mg/kg, po; type: ADME, organism-based; conditions: in vivo
[7] = Absolute bioavailability in mouse at 1 mg/kg, iv 10 mg/kg, po; type: ADME, organism-based; conditions: in vivo
Mus musculus [8] = experiment: Anticolitis activity in DSS-induced acute colitis C57BL/6 mouse model assessed as reduction in disease activity index at 50 mg/kg, sc bid for 10 days; type: functional; set-up: scale not given: the % may be the effect or the level left
Mus musculus [9] = experiment: Anticolitis activity in DSS-induced acute colitis C57BL/6 mouse model assessed as reduction in disease activity index at 3 mg/kg, po bid for 10 days; type: functional; conditions: C57BL/6, po, 240 h
Mus musculus [10] = experiment: Anticolitis activity in DSS-induced acute colitis C57BL/6 mouse model assessed as reduction in disease activity index at 10 mg/kg, po bid for 10 days; type: functional; conditions: C57BL/6, po, 240 h
Mus musculus [11] = experiment: Anticolitis activity in DSS-induced acute colitis C57BL/6 mouse model assessed as reduction in disease activity index at 30 mg/kg, po bid for 10 days; type: functional; conditions: C57BL/6, po, 240 h
Mus musculus [12] = experiment: Anticolitis activity in DSS-induced acute colitis C57BL/6 mouse model assessed as reduction in disease activity index at 100 mg/kg, po bid for 10 days; type: functional; conditions: C57BL/6, po, 240 h
Mus musculus [13] = experiment: Anticolitis activity in DSS-induced chronic colitis C57BL/6 mouse model assessed as reduction in disease activity index at 30 mg/kg, po bid for 30 days; type: functional, organism-based
Mus musculus [14] = experiment: Anticolitis activity in DSS-induced acute colitis C57BL/6 mouse model assessed as reduction in disease activity index at 30 mg/kg, sc bid for 10 days; type: functional; conditions: C57BL/6, sc, 240 h

| Compound | Ki [1] [nM] | solubility [2] [µM] | Stability (Liver microsome) [%] | Stability [3] [%] | half-life [4] [h] | clearance [5] [mL/min/kg] | AUC [6] [ng·h/mL] | bioavailability [7] [%] | Activity (Mus musculus [8]) [%] | inhibition in vivo at 3 mg/kg (Mus musculus [9]) [%] | inhibition in vivo at 10 mg/kg (Mus musculus [10]) [%] | inhibition in vivo at 30 mg/kg (Mus musculus [11]) [%] | inhibition in vivo at 100 mg/kg (Mus musculus [12]) [%] | Activity (Mus musculus [13]) | inhibition in vivo at 30 mg/kg (Mus musculus [14]) [%] |
| --- | --- | --- | --- | --- | --- | --- | --- | --- | --- | --- | --- | --- | --- | --- | --- |
| COc1ncccc1N1C(=O)c2c(Cl)ccc(NS(=O)(=O)c3ccc(C(C)(C)C)cc3)c2C1=O | 3 | 26 (≈ 13 µg/mL) | 67 | 64 | 5.37 | 1.73 | 24000 | 25 | – | – | – | – | – | – | – |
| CC(C)(C)c1ccc(S(=O)(=O)Nc2ccc(Cl)cc2C(=O)c2cc[n+]([O-])cc2)cc1 [VERCIRNON] | – | 6 (≈ 2.67 µg/mL) | 73 | 9 | 0.16 | 103 | 340 | 22 | 17 | – | – | – | – | – | – |
| CC(C)(C)c1ccc(S(=O)(=O)Nc2ccc(Cl)c3c2C(=O)N(c2ccc(F)nc2)C3=O)cc1 | 19 | – | – | – | – | – | – | – | – | – | – | – | – | – | – |
| CC(C)(C)c1ccc(S(=O)(=O)Nc2cccc3c2C(=O)N(Cc2cccnc2)C3=O)cc1 | 618 | – | – | – | – | – | – | – | – | – | – | – | – | – | – |
| Cc1c(N2C(=O)c3c(Cl)ccc(NS(=O)(=O)c4ccc(C(C)(C)C)cc4)c3C2=O)ccc[n+]1[O-] | – | 114 (≈ 57 µg/mL) | 71 | 76 | 1.28 | 4.69 | 16200 | 48 | – | 41 | 27 | 51 | 86 | Active | – |
| Cc1cccc(N2C(=O)c3c(Cl)ccc(NS(=O)(=O)c4ccc(C(C)(C)C)cc4)c3C2=O)n1 | – | 27 (≈ 13.1 µg/mL) | 61 | 42 | 1.32 | 2.34 | 67900 | 95 | – | – | – | – | – | – | – |
| COc1ccncc1N1C(=O)c2c(Cl)ccc(NS(=O)(=O)c3ccc(C(C)(C)C)cc3)c2C1=O | – | 10 (≈ 5 µg/mL) | 81 | 60 | 1.03 | 6.86 | 35600 | 100 | – | – | – | – | – | – | – |
| CC(C)(C)c1ccc(S(=O)(=O)Nc2ccc(Cl)c3c2C(=O)N(Cc2ccc[n+]([O-])c2)C3=O)cc1 | – | 126 (≈ 63 µg/mL) | 15 | 8 | 0.62 | 3.92 | 13900 | 33 | – | – | 21 | 31 | 58 | Active | 24 |
| CC(C)(C)c1ccc(S(=O)(=O)Nc2ccc(Cl)c3c2C(=O)N(Cc2cccc[n+]2[O-])C3=O)cc1 | – | 69 (≈ 34.5 µg/mL) | 81 | 79 | 1.05 | 2.57 | 36000 | 56 | – | – | 32 | 33 | 51 | Active | – |
| Cc1ncccc1N1C(=O)c2c(Cl)ccc(NS(=O)(=O)c3ccc(C(C)(C)C)cc3)c2C1=O | – | 81 (≈ 39.2 µg/mL) | 89 | 62 | 3.26 | 2.6 | 46800 | 73 | – | – | – | – | – | – | – |
